Measured values gathered from unrelated publications.
Protocols differ between the studies behind these lines.
JAK3: Tyrosine-protein kinase JAK3 (JAK3, Homo sapiens, UniProt P52333)
IDE: Insulin-degrading enzyme (IDE, Homo sapiens, UniProt P14735)
P2RX7: P2X purinoceptor 7 (P2RX7, Homo sapiens, UniProt Q99572)
TGFBR1: TGF-beta receptor type-1 (TGFBR1, Homo sapiens, UniProt P36897)
MET: Hepatocyte growth factor receptor (MET, Homo sapiens, UniProt P08581)
MMP1: Interstitial collagenase (MMP1, Homo sapiens, UniProt P03956)
CSF1R: Macrophage colony-stimulating factor 1 receptor (CSF1R, Homo sapiens, UniProt P07333)
gag-pol integrase: Gag-Pol polyprotein, integrase (gag-pol, Human immunodeficiency virus 1, UniProt P12497)

For `COc1ccc2c(Oc3ccc4c(C(=O)Nc5ccccc5N)cccc4c3)ccnc2c1`, the IC50 was > 0.5 µM (JAK3; enzyme activity; inhibitor).
The IC50 of `COC(=O)[C@H](Cc1c[nH]cn1)NC(=O)CN(CCc1c[nH]c2ccccc12)CC(=O)O` is reported as 1.2 µM (IDE; enzyme activity; inhibitor; fluorescence).
`Sc1nnc(-c2ccccn2)o1` gave an IC50 of 11.8 µM (P2RX7; calcium signal; antagonist).
`Nc1ncnc2c1c(COc1cccc(Cl)c1)nn2C1CCOCC1` gave an IC50 of 0.82 µM (TGFBR1; cell-free assay; TR-FRET).
`O=C(Nc1ccccc1)c1cc([N+](=O)[O-])ccc1Cl` gave an IC50 of 0.026 µM (Peroxisome proliferator-activated receptor alpha (PPARA, Homo sapiens, UniProt Q07869); ligand displacement; TR-FRET).
The IC50 of `CCOCc1nc(O)c(-c2nnc(Cc3ccc(Cl)cn3)o2)c(O)c1-c1c(OC)cccc1OC` is reported as > 30 µM (Alpha-1B adrenergic receptor (ADRA1B, Homo sapiens, UniProt P35368); ligand displacement; radioligand).
The IC50 of `O=C(O)C1=CC(=C(c2ccc(O)c(C(=O)O)c2)c2ccc(O)c(C(=O)O)c2)C=CC1=O` is reported as 1.34 µM (Lysosomal acid lipase/cholesteryl ester hydrolase (LIPA, Homo sapiens, UniProt P38571); enzyme activity; inhibitor).
For `Cc1cc(Oc2ccc(NC(=O)c3sc(-c4ccncc4)nc3C)cc2F)c2nncn2n1`, the IC50 was 0.65 µM (MET; enzyme activity; inhibitor; mobility shift).
`O=C(Nc1ccn(Cc2ccc(O)cc2C(F)(F)F)n1)c1c(F)cccc1F` gave an IC50 of > 10 µM (P2RX7; ion current).
`CC/C=C\C/C=C\C/C=C\C/C=C\C/C=C\CCCC(=O)O` has an IC50 of 88.5 µM (DNA polymerase beta (Rattus norvegicus, UniProt P06766); enzyme activity; inhibitor).
`CC1(C)CC(=O)C=C(NC(=O)Nc2ccc(O)cc2)C1` has an IC50 of 3.3 µM (crk3 (Leishmania mexicana, UniProt O15851); enzyme activity; inhibitor; radiometric).
For `NC(=O)NCCC[C@@H](NS(=O)(=O)c1ccc(OCc2cc(Br)cc(Br)c2)cc1)C(=O)NO`, the IC50 was > 500 µM (MMP1; enzyme activity; inhibitor; fluorescence).
With `Cc1cnc(-c2ccc(-c3ccc(NC(=O)Nc4c(F)cc(F)cc4F)cc3F)c3c2C(=O)NC3)[nH]1` the IC50 was 0.0021 µM (Serine/threonine-protein kinase 4 (STK4, Homo sapiens, UniProt Q13043); enzyme activity; inhibitor).
The IC50 of `CC[C@H](C)[C@H](NC(C)=O)C(=O)N[C@@H](CCC(=O)O)C(=O)N[C@H](C(=O)N[C@H](C=O)CC(=O)O)[C@@H](C)O` is reported as 0.0173 µM (Caspase-1 (CASP1, Homo sapiens, UniProt P29466); enzyme activity; inhibitor).
For `CNCCCC(c1ccccc1)(c1ccccc1)c1ccccc1`, the IC50 was 0.386 µM (Kinesin-like protein KIF11 (KIF11, Homo sapiens, UniProt P52732); ATPase activity; inhibitor).
`CC(C)C[C@H](NC(=O)[C@H](Cc1ccccc1)NC(=O)[C@H](Cc1ccc(O)cc1)NC(=O)CNC(=O)[C@H](CCCNC(=N)N)NC(=O)[C@H](CO)NC(=O)[C@H](CCC(N)=O)NC(=O)[C@H](CO)NC(=O)[C@H](C)NC(=O)[C@H](Cc1ccccc1)NC(=O)[C@@H]1CCCN1C(=O)[C@H](CO)NC(=O)[C@H](CCC(N)=O)NC(=O)[C@H](Cc1ccccc1)NC(=O)[C@H](CCC(=O)O)NC(=O)[C@H](CCC(=O)O)NC(=O)[C@H](CC(=O)O)NC(=O)[C@@H](NC(=O)[C@H](CCCNC(=N)N)NC(=O)[C@@H](N)Cc1ccccc1)C(C)C)C(=O)N[C@@H](Cc1ccccc1)C(=O)N[C@@H](CCCNC(=N)N)C(=O)N1CCC[C@H]1C(=O)N[C@@H](CCCNC(=N)N)C(=O)N[C@@H](CC(N)=O)C(N)=O` has an IC50 of 0.000219 µM (Neuromedin-U receptor 2 (NMUR2, Homo sapiens, UniProt Q9GZQ4); ligand displacement; radioligand).
`COC(=O)[C@H](CCCNC(=N)N)NC(=O)CN(CC(=O)O)Cc1ccccc1` gave an IC50 of 36.3 µM (IDE; enzyme activity; inhibitor; fluorescence).
`Cc1ccc(S(=O)(=O)Oc2ccccc2NC(=O)c2ccc3ncccc3c2)cc1` gave an IC50 of 1.49 µM (P2RX7; calcium signal; antagonist).
For `COC(=O)[C@H](Cc1c[nH]cn1)NC(=O)CN(CC(=O)O)Cc1ccc(C(C)(C)C)cc1`, the IC50 was 2.9 µM (IDE; enzyme activity; inhibitor; fluorescence).
With `Cc1ccc(/C=C2\C=C(CC(=O)O)c3cc(F)ccc32)cc1` the IC50 was ~26 µM (Prostaglandin G/H synthase 2 (Ptgs2, Mus musculus, UniProt Q05769); enzyme activity; inhibitor).
With `Cc1ccc(C(=O)Nc2ccc(Oc3cc4cnn(C)c4cc3-c3cn[nH]c3)c(F)c2)c(=O)n1-c1ccc(F)cc1` the IC50 was 0.3 µM (CSF1R; phosphorylation in cells; inhibitor; western blot).
`Cc1cc(Oc2ccc(NC(=O)c3sc(-c4ccc(F)cc4)nc3C)cc2)c2nncn2n1` has an IC50 of 0.79 µM (MET; enzyme activity; inhibitor; mobility shift).
The IC50 of `CCOC(=O)c1cnc2[nH]ccc2c1N[C@@H]1CCCN(C(=O)CC#N)C1` is reported as 0.0036 µM (JAK3; enzyme activity; inhibitor).
For `CC(C)(C)n1nc(-c2ccc3nc(OC4CC4)ccc3c2)c(C(N)=O)c1N`, the IC50 was > 10 µM (JAK3; cell-free assay).
`O=C(O)CN(CC(=O)N[C@@H](Cc1c[nH]cn1)C(=O)NCc1ccccc1)Cc1ccccc1` has an IC50 of 1.4 µM (IDE; enzyme activity; inhibitor; fluorescence).
With `O=C(O)[C@H](Cc1ccc2ccccc2c1)NC(=O)C1(c2ccc(F)cc2)CCN(S(=O)(=O)c2ccccc2)CC1` the IC50 was 150 µM (gag-pol integrase; enzyme activity; inhibitor; TR-FRET).
For `CCCc1ccc(S(=O)(=O)Oc2ccccc2NC(=O)c2ccc3ncccc3c2)cc1`, the IC50 was 2.17 µM (P2RX7; calcium signal; antagonist).
`CN1CCN(c2ccc(Nc3ncc4cc(C#N)c(=O)n(C5CCCC5)c4n3)cc2)CC1` has an IC50 of 1.84 µM (TGFBR1; enzyme activity; inhibitor).
The IC50 of `CCC[C@H](NC(=O)C1CN(C)C1)c1ncc(-c2cc3ccccc3nc2OC)[nH]1` is reported as 0.16 µM (Histone deacetylase 3 (HDAC3, Homo sapiens, UniProt O15379); enzyme activity; inhibitor; fluorescence).
`Cc1cc(Oc2ccc(NC(=O)c3cc(-c4cccs4)no3)cc2)c2nncn2n1` has an IC50 of 0.88 µM (MET; enzyme activity; inhibitor; mobility shift).
The IC50 of `CC(C)(C)OC(=O)N1CCC(C(=O)N[C@@H](Cc2ccccc2)C(=O)O)(c2ccc(-c3ccccc3)cc2)CC1` is reported as 64.4 µM (gag-pol integrase; enzyme activity; inhibitor; TR-FRET).
The IC50 of `CC(C)C[C@H](CC(=O)NO)C(=O)N[C@@H](Cc1ccccc1)C(=O)NCCN1CCOCC1` is reported as 0.003 µM (MMP1; enzyme activity; inhibitor; absorbance).
`CC(C)(C)OC(=O)N1CCC(C(=O)N[C@@H](Cc2ccc3ccccc3c2)C(=O)O)(c2ccccc2)CC1` has an IC50 of 90.3 µM (gag-pol integrase; enzyme activity; inhibitor; TR-FRET).
`COC(=O)[C@H](Cc1c[nH]cn1)NC(=O)CN(Cc1ccccc1)c1c(O)c(=O)c1=O` gave an IC50 of 12.5 µM (IDE; enzyme activity; inhibitor; fluorescence).
`Cc1cc(Oc2ccc(NC(=O)c3sc(-c4ccccn4)nc3C)cc2F)c2nncn2n1` has an IC50 of 0.9 µM (MET; enzyme activity; inhibitor; mobility shift).
With `O=C(O)CN(CCCc1ccccc1)CC(=O)N[C@H](CO)Cc1c[nH]cn1` the IC50 was 1.6 µM (IDE; enzyme activity; inhibitor; fluorescence).
The IC50 of `C[C@H]1C[C@@H](N2C(=N)N[C@](C)(c3cccc(Nc4ccc(C5CC5)nc4)c3Cl)CC2=O)CCO1` is reported as 8 µM (Sodium channel protein type 10 subunit alpha (SCN10A, Homo sapiens, UniProt Q9Y5Y9); ion current; inhibitor; patch clamp).
The IC50 of `NC(=O)c1ccc[n+]([C@@H]2O[C@H](COP(=O)([O-])OP(=O)(O)OC[C@H]3O[C@@H](n4cnc5c(N)ncnc54)[C@H](O)[C@@H]3O)[C@@H](O)[C@H]2O)c1` is reported as 5 µM (Protein mono-ADP-ribosyltransferase PARP3 (PARP3, Homo sapiens, UniProt Q9Y6F1); enzyme activity; inhibitor).
`COC(=O)[C@H](Cc1c[nH]cn1)NC(=O)CN(CC(=O)O)Cc1ccncc1` gave an IC50 of 6.3 µM (IDE; enzyme activity; inhibitor; fluorescence).
For `Sc1nnc(-c2cc(-c3ccccc3)nc3ccccc23)o1`, the IC50 was 7.27 µM (P2RX7; calcium signal; antagonist).
The IC50 of `Cc1[nH]c(/C=C2\C(=O)Nc3ccc(S(=O)(=O)N(C)c4cccc(Cl)c4)cc32)c(C)c1C(=O)N1CCN(C)CC1` is reported as 0.005 µM (Hepatocyte growth factor receptor, non-phosphorylated (MET, Homo sapiens, UniProt P08581); enzyme activity; inhibitor; TR-FRET).
`O=C(O)[C@H](Cc1ccccc1)NC(=O)C1(c2ccc(F)cc2)CCN(S(=O)(=O)c2ccccc2)CC1` has an IC50 of 91.3 µM (gag-pol integrase; enzyme activity; inhibitor; TR-FRET).
With `CCOc1ccc2c(-c3cc(C)nc(Nc4cc(OC)cc(C(F)(F)F)c4)n3)cnn2n1` the IC50 was > 10 µM (Homeodomain-interacting protein kinase 1 (HIPK1, Homo sapiens, UniProt Q86Z02); enzyme activity; inhibitor).
`CNC(=O)c1cc2c(Oc3ccc(NC(=O)C4(C(=O)Nc5ccc(F)cc5)CC4)cc3)ccnc2cc1OC` has an IC50 of 0.005 µM (Hepatocyte growth factor receptor (MET, Homo sapiens, UniProt P08581, Y1230H); enzyme activity; inhibitor; radiometric).
For `CCn1ncc2c1-c1cnc(N)c(c1)O[C@H](C)c1cc(F)ccc1-c1nn(C)nc1C2`, the IC50 was 0.489 µM (CSF1R; enzyme activity; inhibitor; radiometric).
For `CC(C)(C)OC(=O)[C@H](Cc1c[nH]cn1)NC(=O)CN(CCCc1ccccc1)CC(=O)O`, the IC50 was 0.4 µM (IDE; enzyme activity; inhibitor; fluorescence).
With `O=C(Nc1ccccc1OS(=O)(=O)c1ccc(F)cc1)c1ccc2ncccc2c1` the IC50 was 0.624 µM (P2RX7; calcium signal; antagonist).
